APJ agonist: APJ receptor agonism; activation, % at 20 µM; CHO-K1 APJ PathHunter beta-arrestin, luminescence; 0% DMSO wells, 100% apelin; 0.11% of 330,000 active;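 active = activation more than six SD over the plate average, tested at 20 µM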;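 note: 0% = DMSO alone and 100% = apelin-13 at 10 nM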
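Assay system: CHO-K1 APJ beta-arrestin complementation cell line / Compound: single test compound dose, 20 µM final, 1% DMSO / Times: overnight seeding, 90 min compound at 25 °C, 1 h detection / Technique: beta-gal luminescence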
CCR6 antag: CCR6 (human) receptor antagonism. P51684. CHO-K1 CCR6 PathHunter beta-arrestin, luminescence, CCL20-stimulated. inhibition, % at 20 µM. 0.49% of 340,000 active. AID 493098;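 active = compounds whose inhibition of the agonist-driven luminescence signal at 20 µM reaches about 50%, limit read from the data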;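 note: cells stimulated with CCL20 at 14 nM final; plate controls were DMSO with CCL20 for no effect and DMSO without agonist for full effect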
APOBEC3G inh: APOBEC3G (human) deaminase inhibition; Q9HC16; 0.28% of 330,000 active; inhibition, % at 20 µM; recombinant A3G, ssDNA deamination FAM/TAMRA fluorescence;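 active = inhibition of at least 40% at 20 µM, with no more than 30% in the related APOBEC3A deaminase screen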;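 note: plate controls were DMSO wells with A3G for no effect and wells lacking A3G enzyme for full effect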
APJ antagonist: APJ receptor antagonism. P35414. CHO-K1 APJ beta-arrestin complementation, luminescence. inhibition, % at 20 µM. 0.32% of 330,000 active. AID 2521;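 active = inhibition above about 40% at 20 µM, limit read from the data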;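 note: cells challenged with 10 nM apelin-13 agonist together with compound; plate controls were apelin-13 plus DMSO wells for no effect and DMSO wells lacking apelin-13 for full effect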
CXCR6 block: inhibitors of human CXCR6 receptor. 0.36% of 360,000 active. CHO-K1 PathHunter CXCR6 beta-arrestin, luminescence. AID 602244. inhibition, % at 20 µM; in the data active = inhibition above about 34%, passing the limit was not always enough;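 note: antagonist mode with CXCL16 agonist at 10 nM final; 0% = 10 nM CXCL16 with DMSO and 100% = unstimulated wells without agonist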
Target sequence (O00574 whole entry, looked up): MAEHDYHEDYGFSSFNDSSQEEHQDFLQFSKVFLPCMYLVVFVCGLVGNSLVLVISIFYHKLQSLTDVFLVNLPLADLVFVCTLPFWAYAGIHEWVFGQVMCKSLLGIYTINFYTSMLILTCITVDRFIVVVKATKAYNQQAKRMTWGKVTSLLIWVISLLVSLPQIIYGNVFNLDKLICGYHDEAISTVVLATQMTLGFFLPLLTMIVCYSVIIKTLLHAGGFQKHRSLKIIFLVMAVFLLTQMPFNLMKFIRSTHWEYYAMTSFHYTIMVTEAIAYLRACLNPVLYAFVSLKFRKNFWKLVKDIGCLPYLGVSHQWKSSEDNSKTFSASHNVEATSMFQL
APOBEC3A inh: human APOBEC3A DNA deaminase inhibition; 0.41% of 330,000 active; AID 493011; inhibition, % at 20 µM; recombinant A3A, FAM/TAMRA ssDNA deamination fluorescence;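 active = at least 40% inhibition at 20 µM here, with at most 30% in a related deaminase screen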;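 note: plate controls were A3A with DMSO for no effect and wells lacking A3A enzyme for full effect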
Target sequence (P31941 whole entry, looked up): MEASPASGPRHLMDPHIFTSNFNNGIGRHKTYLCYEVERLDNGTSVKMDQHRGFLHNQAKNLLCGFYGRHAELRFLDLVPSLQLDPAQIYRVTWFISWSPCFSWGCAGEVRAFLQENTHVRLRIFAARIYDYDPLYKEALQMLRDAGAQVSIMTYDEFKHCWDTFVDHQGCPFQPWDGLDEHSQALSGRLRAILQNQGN
* hit, by the source's call; . = no result shown. In the library only some 1.4% were active in any assay of this set; here they are far more common.

SMILES | APJ agonist | CCR6 antag | APOBEC3G inh | APJ antagonist | CXCR6 block | APOBEC3A inh
COc1ccc(-c2c3c(nc4sc5c(=O)[nH]c(C)nc5c24)CCC3)cc1 | -2 | -4 | -6 | 6 | 5 | -5
O=C(C[n+]1cn(C(F)F)c2ccccc21)c1ccc(OC(F)F)cc1 | 18* | -11 | -2 | -86 | -13 | 0
CN(C)CC(O)c1ccc(C=Cc2ccc(Cl)cc2)cc1 (stereo unspecified) | . | 88* | . | . | 19 | .
CN(C)c1ccc(C=c2c3ccccc3n3c2cc(-c2ccccc2)[n+]3C)cc1 | . | 62* | . | . | 52* | .
COc1ccc(N/N=C(/N=Nc2nc(C)cc(=O)[nH]2)c2ccccc2)cc1 | -4 | 47 | 2 | 22 | 33* | 3
C=C(CN(C)C)C(=O)c1ccc(C)cc1C | . | 108* | . | . | 88* | .
S=c1[nH]nc(-c2ccccn2)n1/N=C/c1cccs1 | -1 | 5 | -12 | -10 | 8 | -2
O=[N+]([O-])c1ccc(Cl)cc1Sc1nc2ccccc2o1 | 4 | -8 | -6 | -24 | -8 | 0
Cc1c(C#N)c(O)n(CCO)c(=O)c1N=Nc1ccc(S(N)(=O)=O)cc1 | -6 | 36 | 3 | 32 | 31 | 5
CCn1nc(NS(=O)(=O)c2ccc(NC(C)=O)cc2)c2cc3cc(C)ccc3nc21 | 8 | 0 | 3 | 10 | 0 | 2
Cc1cccc(/C=N/n2c(-c3ccccn3)n[nH]c2=S)c1 | 4 | . | 57* | -25 | . | -1
CC(C)C(=O)Nc1ncc(Cc2ccccc2Cl)s1 | -4 | 13 | 1 | -3 | -6 | 7
C/C(=C1/C(=O)N(c2ccc([N+](=O)[O-])cc2)N=C1c1ccccc1)N(C)C | -7 | . | 0 | 49* | . | 6
Cn1cc(SCC(=O)Nc2ccc3c(c2)OCO3)c2ccccc21 | -1 | 13 | -12 | 17 | -4 | -7
CCc1nc2ccc(C(=O)N3CCN(C(=O)c4ccco4)CC3)cn2c1N(C)C(=O)c1cccc(OC)c1 | . | . | . | . | -12 | .
COc1cc(N=Nc2ccc3ccccc3c2)ccc1O | -6 | 51* | 3 | 22 | 33 | 6
COc1ccc(Cc2nc3ccc(C(=O)N4CCN(C)C(C)C4)cc3o2)cc1OC (stereo unspecified) | 12 | 11 | -8 | -13 | -7 | -2
O=C(O)c1ccc(-c2ccc(/C=N/Nc3ccc([N+](=O)[O-])cc3)o2)cc1 | -7 | 45 | -23 | 39 | 13 | -15
NC(=S)N/N=C/c1ccc(C23CC4CC(CC(C4)C2)C3)cc1 | -6 | 66* | -8 | 29 | . | -2
Cc1ccc(N=C2C(=O)Nc3ccccc32)cc1C | -9 | 52* | 16 | 14 | 10 | -9
CCOc1ncccc1C(=O)OCC(=O)c1ccc(Br)s1 | -7 | 23 | -8 | 15 | 2 | -3
O=C(CSc1nc(-c2cccs2)cc(C(F)(F)F)n1)NCCCn1ccnc1 | 6 | 2 | 4 | -3 | 7 | 2
OC(Cc1ccccc1)c1ncc(-c2ccc(Cl)cc2)[nH]1 (stereo unspecified) | . | . | . | . | -6 | .
CCN(CC(=O)Nc1ccc(NC(C)=O)cc1)C(=O)/C=C/c1ccccc1 | -3 | -3 | -10 | -11 | -2 | -1
CC(C)(C)OC(=O)N1CCC(C(=O)Nc2ccc(C(=O)N3CCCCC3)cc2)CC1 | . | 2 | . | . | 12 | .
SMILES | APJ agonist | CCR6 antag | APOBEC3G inh | APJ antagonist | CXCR6 block | APOBEC3A inh
Cc1snc(SCC(=O)c2ccc([N+](=O)[O-])cc2)c1C#N | 2 | 6 | 50* | -58 | -18 | -3
CCOC(=O)c1nn(-c2ccccc2)c(=O)c2c(N)scc12 | -2 | 29 | 34 | -4 | 16 | 5
CCN(CC)c1ccc2cc(C(=O)NNC(=O)c3ccc(S(=O)(=O)N4CCCCC4)cc3)c(=O)oc2c1 | . | 69* | . | . | 19 | .
CC[n+]1c(/C=C/c2ccc(N(C)C)cc2)ccc2ccccc21 | . | 55* | . | . | 39 | .
C=CCN(CC=C)C(=O)COn1nnc2ccc(S(=O)(=O)N3CCOCC3)cc21 | -1 | 1 | 0 | -54 | -7 | 5
Cc1ccc(/C=N/NC(=O)c2cc3c(s2)CCCC3)o1 | -4 | 21 | 2 | -6 | 6 | 7
COc1cc(-n2nc(C)c3c2OC(N)=C(C#N)C3c2ccccc2)c(Cl)c(Br)c1O (stereo unspecified) | -7 | 70* | 3 | 34 | 22 | 0
COc1cc(/C=N/N=C2/C(=O)Nc3ccccc32)cc(OC)c1O | -6 | 61* | 1 | 34 | 9 | 3
COc1ccc([C@H]2C[C@H](O)[C@@H](n3cc(-c4ccc(F)cc4)nn3)CN2Cc2cccs2)cc1 | . | . | . | . | -4 | .
O=C(COc1ccc(Cl)cc1)Nc1ccc2c(c1)C(=O)NC2=O | -1 | 0 | -2 | 5 | -6 | 2
C/C(=N/NC(=O)C(=O)N/N=C(/C)c1ccccc1)c1ccccc1 | 1 | . | -7 | 3 | . | -1
CS(=O)(=O)c1ccc(S(=O)CC(=O)Oc2ccc(Cl)cc2)c([N+](=O)[O-])c1 (stereo unspecified) | -4 | 61* | -1 | -9 | . | -1
Cc1cc(C)c2c(=O)n(CC(=O)NCCCN3CCOCC3)sc2n1 | 0 | -10 | 54* | -120 | -18 | -2
N#CC1=C(N)C2=CCCC[C@H]2[C@H](c2ccc(Br)cc2)C1(C#N)C#N | . | 68* | . | . | 46* | .
S=c1[nH]nc(-c2cccc(Br)c2)o1 | 3 | 7 | 0 | -2 | 19 | -5
CC1=C(C(=O)N2CCOCC2)CC(CC(=O)NCCCCc2ccccc2)C(=O)N1Cc1ccc(F)cc1 (stereo unspecified) | . | . | . | . | 7 | .
CCC(Sc1ccccc1C(=O)O)C(=O)O (stereo unspecified) | 3 | 3 | 4 | -1 | 5 | 10
CCOC(=O)c1c(N)sc(-c2ccccc2)c1C | -5 | 59* | 31 | 2 | 12 | 3
CCOc1cc(N2CCOCC2)c(OCC)cc1NC(=O)c1c(-c2ccccc2)noc1C | -2 | 9 | 0 | -6 | -4 | -1
CN(C)CCNC(=O)c1cccc(-c2cnc3c(NC=O)cc(-c4cccs4)cn23)c1 | . | . | . | . | -1 | .
Cc1[nH]n(-c2ccccc2)c(=O)c1N=Nc1c(O)cc(S(=O)(=O)N(C)C)c2ccccc12 | -10 | 68* | -1 | 30 | 24 | 7
O=[N+]([O-])c1ccc(S(=O)Cc2ccccc2)c([N+](=O)[O-])c1 (stereo unspecified) | . | 102* | . | . | 92* | .
CCc1noc(C)c1C(=O)NNC(=O)c1cc(OC)cc(OC)c1 | -1 | 3 | 0 | -3 | -6 | 3
